Measured values published in publication PMC11301096 (iScience, 2024).
No end group written: not given here. *: point of attachment. Biotin = O=C1N[C@H]2[C@H](CS[C@H]2CCCCC(=O)*)N1

Key:
Hep 3B cells = test: CCK-8 proliferative activity; assay type: cell-based, human; conditions: read-out: IC50, proliferation; CCK-8, 48 h, mean of n = 3
Method in brief: (§1)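 Cells grown in DMEM with 10% FBS and 1% antibiotics at 37°C, 5% CO2; log-phase cells used. Seeded at 4×10^3/well for 24 h, then exposed to graded doses of test compound (DMSO stock) for 48 h. CCK-8 reagent added for 1–2 h in the dark; absorbance read at 450 nm. Three independent experiments.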

Huh7 cells = test: CCK-8 proliferative activity; assay type: cell-based, human; conditions: read-out: IC50, proliferation; CCK-8, 48 h, mean of n = 3
Method in brief: as §1

[1] = test system: human normal hepatocyte L-O2; test: CCK-8 proliferative activity; assay type: cell-based; conditions: 10 μM and 20 μM BO1, CCK-8, 48 h
Method in brief: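 Normal hepatocytes seeded at 4×10^3/well and incubated 24 h, then exposed to test compound for 48 h. CCK-8 reagent added for 1–2 h protected from light; absorbance measured at 450 nm. Three independent experiments.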

L-O2 cells [2] = test: Cell cycle analysis by flow cytometry; assay type: cell-based, human; conditions: 20 μM BO1, 48 h
Method in brief: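 Cells (5×10^5 per 100 mm dish) attached for 24 h, then exposed to test compound for 48 h. Cell pellets fixed in 70% ethanol for 4 h and washed twice with PBS. Stained with a DNA-content quantitation kit; cell-cycle distribution read by flow cytometry.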

L-O2 cells [3] = test: Hoechst 33258 staining; assay type: cell-based, human; conditions: 20 μM BO1, 48 h
Method in brief: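 Seeded at 4×10^4 cells/well for 24 h, then treated 48 h. Fixed in 4% tissue fixative for 15 min and stained with Hoechst 33258 for 5 min. Washed twice with PBS; nuclei viewed by fluorescence microscopy.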

[4] = In vivo xenograft model, toxicity read-outs; design: species or system BALB/c-Nude mice; conditions: BO1 4.57 mg/kg intraperitoneally every other day, two weeks, n = 6
Method in brief: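 Four-week-old male nude mice acclimatised 7 days, then implanted subcutaneously with 2×10^6 Hep 3B cells; randomised into two groups of 6. Once tumours reached 100 mm3, given 200 μL saline or test compound intraperitoneally every other day, with weighing and tumour measurement. Killed after two weeks; serum taken for ALT, AST and creatinine.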

HSP90A = HSP90A (Homo sapiens, UniProt P07900); test: Biotinylated pull-down with western blot; assay type: binding; conditions: compared to samples extracted with IgG; cell extracts, 4°C, 12 h
Method in brief: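 Bead-bound biotin-labelled test compound (4°C, 3 h) rotated with cell extracts at 4°C for 12 h. Beads washed in ice-cold NT2 buffer (4°C, 5 min), then four more washes. Bound proteins eluted with protein elution buffer plus DTT at 37°C for 2 h. Eluates analysed by LC-MS and western blot, with an IgG pull-down as negative control.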

HSP90A in samples pulled by bio-BO1 (western blot) (HSP90A)	Substance	IC50 (Hep 3B cells) [µM]	IC50 (Huh7 cells) [µM]	activity of normal hepatocytes (proliferative activity) [1]	cell cycle progression (L-O2 cells [2])	nuclear fluorescence staining (L-O2 cells [3])	histopathological examination of major organs (heart, liver, spleen, and kidney), H&E [4]	serum alanine aminotransferase (ALT) activity [4]	serum aspartate aminotransferase (AST) activity [4]	serum creatinine (CREA) activity [4]
–	GIGSAILSAGKSIIKGLAKGLAEHF-NH2 [BO1, Bombinin-BO1]	15.2	24.9	no significant change	not significantly affected	no significant changes	normal findings	comparable to those of control mice	comparable to those of control mice	comparable to those of control mice
significantly detected	bio-BO1: Biotin-labeled BO1 (Biotin-GIGSAILSAGKSIIKGLAKGLAEHF-NH2; SMILES CC[C@H](C)[C@H](NC(=O)CNC(=O)CCCC[C@@H]1SC[C@@H]2NC(=O)N[C@@H]21)C(=O)NCC(=O)N[C@@H](CO)C(=O)N[C@@H](C)C(=O)N[C@H](C(=O)N[C@@H](CC(C)C)C(=O)N[C@@H](CO)C(=O)N[C@@H](C)C(=O)NCC(=O)N[C@@H](CCCCN)C(=O)N[C@@H](CO)C(=O)N[C@H](C(=O)N[C@H](C(=O)N[C@@H](CCCCN)C(=O)NCC(=O)N[C@@H](CC(C)C)C(=O)N[C@@H](C)C(=O)N[C@@H](CCCCN)C(=O)NCC(=O)N[C@@H](CC(C)C)C(=O)N[C@@H](C)C(=O)N[C@@H](CCC(=O)O)C(=O)N[C@@H](Cc1c[nH]cn1)C(=O)N[C@@H](Cc1ccccc1)C(N)=O)[C@@H](C)CC)[C@@H](C)CC)[C@@H](C)CC)	–	–	–	–	–	–	–	–	–
